Assay results as given in publication PMC4955683 (Nature chemical biology, 2016).

How the values were obtained:
[1] = HPLC analysis of SIRT6 binding to NAD+; conditions: 10 µM SIRT6 incubated with 10 µM NAD+, 10 kDa cutoff membrane
Procedure, shortened: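 SIRT6 (10 µM; WT, G60A or H133Y) was incubated with 10 µM NAD+ in 25 mM Tris-HCl pH 8.0, 50 mM NaCl for 30 min at room temperature. The mix was diluted to 500 µL and spun through a 10 kDa membrane (15,000 g, 20 min). The filtrate (unbound NAD+) was lyophilized, redissolved in water and quantified by HPLC.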

[2] = Thermal shift assay and tryptophan fluorescence emission spectra; assay type: physicochemical
H3K9 myristoyl peptide [3] = assay: Demyristoylation steady-state kinetics; assay type: biochemical
H3K9 myristoyl peptide [4] = assay: Defatty-acylation assay, SIRT6 purified from HEK 293T cells; assay type: biochemical; conditions: 0.2 µM SIRT6 from HEK293T cells, 5 µM Myr-H3K9, 1 mM NAD+, 37°C, 60 min
Procedure, shortened: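 SIRT6 WT or mutants were affinity-purified from HEK 293T lysates on anti-Flag gel, eluted with 3X FLAG peptide and buffer-exchanged on a 10 kDa membrane. Reaction buffer was 25 mM Tris-HCl pH 8.0, 50 mM NaCl, 1 mM DTT. Reactions were quenched with cold acetonitrile and centrifuged, and supernatants were analysed by C18 reverse-phase HPLC (water/acetonitrile, 0.1% TFA) for H3K9 peptide formation.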

[5] = test system: H3K9 palmitoyl, TNFα myristoyl and H3K9 octanoyl peptides; assay: Defatty-acylation assay on other fatty-acyl peptides; assay type: biochemical
[6] = test system: acetyl-H3K9 and acetyl-H3K56; assay type: cell-based, Human; conditions: flag-tagged SIRT6 overexpressed in SIRT6 KO 293T cells
Procedure, shortened: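 Sirt6 KO HEK 293T cells in DMEM/10% heat-inactivated FBS were transiently transfected with SIRT6 WT, mutants or empty pCMV4a. Blots were probed with Ac-H3K9, Ac-H3K56 and histone H3 antibodies (1:5000; acetyl antibodies 4 °C 12 h), then secondary antibody (1:3000, 1 h RT). Detection was by ECL chemiluminescence; band intensities were quantified as mean ± s.d. of three replicates.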

H3K9 acetyl peptide = assay: Deacetylation assay, SIRT6 WT and mutants purified from E. coli; assay type: biochemical; conditions: 2 µM SIRT6, 25 µM H3K9 acetyl peptide, 1 mM NAD+, 300 µM palmitic acid, 37°C, 2 hours
Procedure, shortened: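 Full-length human SIRT6 (WT or mutant) was expressed from pET28a in E. coli BL21(DE3). Reactions (40 µL) contained 25 mM Tris-HCl pH 8.0, 50 mM NaCl and 1 mM DTT plus the listed components. They were quenched with an equal volume of cold acetonitrile and centrifuged. Supernatants were run on C18 HPLC using a water/acetonitrile 0.1% TFA gradient to quantify deacetylated H3K9 peptide.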

[7] = test system: SIRT6 (self ADP-ribosylation); assay: In vitro mono-ADP-ribosylation assay; assay type: biochemical, human; conditions: 2.5 µM SIRT6, 50 µM 6-alkyne-NAD, 30°C, 30 min
Procedure, shortened: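 Reactions contained SIRT6 WT or mutants in 25 mM Tris-HCl pH 8.0, 50 mM NaCl, 1 mM DTT, with NAD+ replacing 6-alkyne-NAD as negative control. Click chemistry with BODIPY-N3, TBTA, CuSO4 and TCEP ran 30 min at room temperature. Samples were boiled in SDS buffer, separated on 12% SDS-PAGE and destained 2 h, and ADP-ribosylation was read as in-gel BODIPY fluorescence.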

[8] = test system: IAP2, GLS, RPL3 and MnSOD; assay: mRNA levels of SIRT6-regulated genes in Sirt6 KO MEFs; assay type: cell-based, mouse; conditions: SIRT6 overexpressed in Sirt6 KO MEFs
RPL17 and RPS7 = RPL17 and RPS7 in exosomes from MEFs; assay type: cell-based, mouse; conditions: exosomes from Sirt6 KO MEFs expressing SIRT6
Procedure, shortened: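 MEFs at 90% confluence were washed with PBS and serum-free DMEM, then conditioned in serum-free medium for 12 h. Medium was cleared at 500 g (5 min) and 3,000 g (20 min), then passed through a 0.2 µm filter. Filtrate was ultracentrifuged at 100,000 g for 2 h, and pellets were washed, re-pelleted and lysed in NP-40 buffer. Blots used RPL17/RPS7 antibodies (1:1000, 4 °C 12 h) with ECL detection.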

TNFα = assay: ELISA analysis of TNFα secretion in MEFs; assay type: cell-based, Human; conditions: SIRT6 stably expressed in Sirt6 KO MEFs
Sirt6 KO MEFs [9] = assay: Cell viability after glucose starvation; assay type: cell-based, mouse; conditions: SIRT6 expressed in Sirt6 KO MEFs, glucose free medium 72 h
Procedure, shortened: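 Stable SIRT6-expressing Sirt6 KO MEFs were selected with […] puromycin 48 h post-infection, with empty pCDH vector as control, and grown in DMEM/10% heat-inactivated FBS. Cells were seeded at 3,000/well and switched after 48 h to glucose-free DMEM/10% FBS for 72 h. They were then fixed in cold methanol, stained with 0.2% crystal violet, solubilized in 0.5% SDS/50% ethanol, and read at 550 nm.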

Sirt6 KO MEFs [10] = assay: Secreted and intracellular protein levels in MEFs; assay type: cell-based, mouse; conditions: SIRT6 overexpressed in Sirt6 KO cells
Procedure, shortened: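 MEFs at 90% confluence were washed with PBS and serum-free DMEM, then kept in serum-free DMEM for 12 h. Medium was cleared at 500 g (5 min) and 3,000 g (10 min) and concentrated on 10 kDa filters. Western blots were probed for VCP, RPL17, RPS7, COL5A1, COL6A1 and CXCL1 (1:1000, 4 °C 12 h), followed by secondary antibody (1:3000, 1 h RT) and ECL detection.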

[11] = NAD+ binding by intrinsic tryptophan fluorescence; conditions: read-out: Kd for NAD^+ in the presence of H3K9 acetyl peptide, 1 mM H3K9 acetyl peptide
Procedure, shortened: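 SIRT6 (3 µM) in 25 mM Tris-HCl pH 7.4, 150 mM NaCl, 10% glycerol was premixed with 1 mM tryptophan-free Ac-H3K9 and titrated with NAD+. Excitation was 295 nm with emission scanned 320–390 nm, using peak maxima. Fraction bound was (F−F0)/(Fsat−F0), and Kd came from a one-site quadratic binding fit with [E] = 3 µM.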

| Substance | NAD^+ bound to SIRT6 [1] [%] | stability and fluorescence with H3K9 myristoyl peptide ([2]; 0.1 mM H3K9 myristoyl peptide) | stability and fluorescence with H3K9 acetyl peptide ([2]; 1 mM H3K9 acetyl peptide) | thermal stability ([2]; without peptide, versus SIRT6 WT, 37 to 62 °C for 3 min) | decrease of kcat of demyristoylation versus SIRT6 WT (H3K9 myristoyl peptide [3]) [fold] | increase of Km of demyristoylation versus SIRT6 WT (H3K9 myristoyl peptide [3]) [fold] | defatty-acylase activity, substrate conversion (H3K9 myristoyl peptide [4]) [%] | defatty-acylase activity on other fatty-acyl peptides [5] | H3K9 and H3K56 acetylation levels in cells [6] | H3K9 acetyl peptide hydrolyzed/converted to H3K9 peptide (H3K9 acetyl peptide) | ADP-ribosyltransferase (ART) activity [7] | transcriptional suppression of IAP2, GLS, RPL3 and MnSOD [8] | RPL17 and RPS7 in exosomes (RPL17 and RPS7) | TNFα secretion (TNFα) | glucose starvation-caused cell death (Sirt6 KO MEFs [9]) | secreted levels of Group 1 proteins (RPL17, RPS7, VCP) (Sirt6 KO MEFs [10]) | secreted levels of Group 2 proteins (COL6A1, COL5A1, CXCL1) (Sirt6 KO MEFs [10]) | Kd [11] [µM] |
| --- | --- | --- | --- | --- | --- | --- | --- | --- | --- | --- | --- | --- | --- | --- | --- | --- | --- | --- |
| SIRT6 G60A | 2.0 ± 0.7 | became similar to those of SIRT6 WT | not affected | decreased thermal stability | 1.9 | 1.8 | 25.6 | robust defatty-acylase activities | no detectable deacetylase activity in cells | approximately 1.8% | no observable ART activity | could not | not in exosomes | promoted TNFα secretion | neither SIRT6 G60A nor H133Y did | decreased the secreted levels to that in Sirt6 WT cells | restored the secreted levels to that in Sirt6 WT cells | 634 ± 91 |
| SIRT6 H133Y | 59 ± 3 | – | – | – | – | – | – | – | – | – | – | – | can be detected | no effect on TNFα secretion | – | – | – | – |
| SIRT6 R65A | – | – | – | – | – | – | – | – | – | – | weak self ADP-ribosylation activities | – | – | – | – | – | – | – |
